Assay results as given in ChEMBL document CHEMBL1137852, “Novel fluoro- and hydroxyl-containing jasmonate derivatives as highly efficient elicitors in suspension cultures of Taxus chinensis” (2004).

Key:
Format in all cases: functional
[1] = Eliciting activity on Tc (taxuyunnanine C) production in cell cultures of Taxus chinensis
How it was run: (§1)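 T. chinensis suspension cells grown in 50 mL medium in 250-mL flasks. Elicitor added on day 7 post-inoculation in ethanol (1 µL per mL medium); controls received an equal volume of ethanol. Tc quantified by reverse-phase HPLC; maximum volumetric production (mg/L) within 21 days reported. Triplicate cultures, mean ± S.D.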

[2] = Eliciting activity on Tc (taxuyunnanine C) content in cell cultures of Taxus chinensis
How it was run: as §1, with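 “after inoculation” for “post-inoculation”, “measured” for “quantified”, “HPLC and expressed as mg per g dry cells;” for “HPLC;”, “content” for “volumetric production (mg/L)”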

[3] = Effect on Tc (taxuyunnanine C) content in cell cultures of Taxus chinensis at a concentration of 10 uM
How it was run: as §1, with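 “after inoculation” for “post-inoculation”, “measured” for “quantified”, “HPLC and expressed as mg per g dry cells;” for “HPLC;”, “content” for “volumetric production (mg/L)”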

[4] = Effect on Tc (taxuyunnanine C) production in cell cultures of Taxus chinensis at a concentration of 10 uM; how it was run: as §1
[5] = Effect on Tc (taxuyunnanine C) content in cell cultures of Taxus chinensis at a concentration of 500 uM
How it was run: as §1, with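 “after inoculation” for “post-inoculation”, “measured” for “quantified”, “HPLC and expressed as mg per g dry cells;” for “HPLC;”, “content” for “volumetric production (mg/L)”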

[6] = Effect on Tc (taxuyunnanine C) content in cell cultures of Taxus chinensis at a concentration of 100 uM
How it was run: as §1, with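 “after inoculation” for “post-inoculation”, “measured” for “quantified”, “HPLC and expressed as mg per g dry cells;” for “HPLC;”, “content” for “volumetric production (mg/L)”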

[7] = Effect on Tc (taxuyunnanine C) content in cell cultures of Taxus chinensis
How it was run: as §1, with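 “after inoculation” for “post-inoculation”, “measured” for “quantified”, “HPLC and expressed as mg per g dry cells;” for “HPLC;”, “content” for “volumetric production (mg/L)”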

[8] = Effect on Tc (taxuyunnanine C) production in cell cultures of Taxus chinensis at a concentration of 100 uM; how it was run: as §1
[9] = Effect on Tc (taxuyunnanine C) production in cell cultures of Taxus chinensis; how it was run: as §1
[10] = Effect on Tc (taxuyunnanine C) production in cell cultures of Taxus chinensis at a concentration of 500 uM; how it was run: as §1
[11] = Effect on Tc (taxuyunnanine C) production in cell cultures of Taxus chinensis at a concentration of 1 uM; how it was run: as §1
[12] = Effect on Tc (taxuyunnanine C) content in cell cultures of Taxus chinensis at a concentration of 0 uM
How it was run: as §1, with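 “after inoculation” for “post-inoculation”, “measured” for “quantified”, “HPLC and expressed as mg per g dry cells;” for “HPLC;”, “content” for “volumetric production (mg/L)”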

[13] = Effect on Tc (taxuyunnanine C) production in cell cultures of Taxus chinensis at a concentration of 0 uM; how it was run: as §1
[14] = Effect on Tc (taxuyunnanine C) content in cell cultures of Taxus chinensis at a concentration of 1 uM
How it was run: as §1, with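 “after inoculation” for “post-inoculation”, “measured” for “quantified”, “HPLC and expressed as mg per g dry cells;” for “HPLC;”, “content” for “volumetric production (mg/L)”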

| SMILES | Activity [1] [mg/L] | Activity [2] [mg/g DW] | further results |
| --- | --- | --- | --- |
| CC/C=C/CC1C(=O)CCC1CC(=O)OC (centres undefined) | 386 | 29.2 |  |
| CC/C=C/CC1C(=O)CCC1CC(=O)OCC(F)(F)C(F)(F)F (centres undefined) | 480.5 | 38.22 |  |
| CC/C=C/CC1C(=O)CCC1CC(=O)OCCC (centres undefined) | 357 | 27.9 |  |
| CC/C=C/CC1C(=O)CCC1CC(=O)OCCOCCO (centres undefined) | 417 | 31.4 |  |
| CC/C=C/CC1C(=O)CCC1CC(=O)OCC(F)(F)F (centres undefined) | 440.3 | 34.94 |  |
| CC/C=C/CC1C(=O)CCC1CC(=O)OCC(O)CO (centres undefined) |  |  | Activity [3]: 27 mg/g DW; Activity [4]: 358 mg/L; Activity [5]: 49.8 mg/g DW; Activity [6]: 43.2 mg/g DW; Activity [7]: 47.2 mg/g DW; Activity [8]: 544 mg/L; Activity [9]: 550 mg/L; Activity [10]: 522 mg/L; Activity [11]: 160 mg/L; Activity [12]: 9.4 mg/g DW; Activity [13]: 128 mg/L; Activity [14]: 11.6 mg/g DW |
| CC/C=C/CC1C(=O)CCC1CC(=O)OCCO (centres undefined) | 464 | 38.1 |  |
